# Measurements gathered from unrelated publications.
# Lines come from different studies, so protocols differ.
# Organism: Mycolicibacterium smegmatis
# Read-out: microbial growth
SMILES,test,system,setting,MIC
CO[C@H]1/C=C/O[C@@]2(C)Oc3c(C)c(O)c4c(O)c(c(/C=N/N5CCN(C)CC5)c(O)c4c3C2=O)NC(=O)/C(C)=C\C=C\[C@H](C)[C@H](O)[C@@H](C)[C@@H](O)[C@@H](C)[C@H](OC(C)=O)[C@@H]1C,resazurin,MC^2155,24 h,0.8 µg/mL
CCCCCCc1ccc(-c2nc(N)[nH]c2C(F)(F)F)cc1,broth dilution,ATCC700084 MC^2155,,> 200 µM
Cc1ccc(Nc2nc(-c3cc(C(=O)Nc4ccsc4)no3)cs2)cc1,,MC2155,,> 64 µg/mL
NC[C@H]1O[C@H](O[C@H]2[C@H](O)[C@@H](O[C@H]3O[C@H](CO)[C@@H](O)[C@H](N)[C@H]3O)[C@H](N)C[C@@H]2N)[C@H](N)C[C@@H]1O,broth dilution,,72 h,1 µg/mL
Cc1ccc(-c2c[nH]c(N)n2)cc1,,ATCC700084 MC^2155,48 h,100 µM
CC(=O)O[C@H]1C[C@@]2(C)[C@@H](C[C@@H](O)[C@H]3[C@@]4(C)CC[C@@H](O)[C@@H](C)[C@@H]4CC[C@@]32C)/C1=C(\CCC=C(C)C)C(=O)O,resazurin,MC^2155,24 h,50 µg/mL
Cc1ccc(Nc2nc(-c3cc(C(=O)Nc4ccccc4)no3)cs2)cc1,,MC2155,,> 64 µg/mL
CC[C@@H](CO)NCCN[C@@H](CC)CO,resazurin,MC^2155,24 h,0.78 µg/mL
CCCCCOc1ccc(-c2c[nH]c(N)n2)cc1,,ATCC700084 MC^2155,48 h,150 µM
CCN[C@@H]1C[C@H](N)[C@@H](O[C@H]2OC(CN)=CC[C@H]2N)[C@H](O)[C@H]1O[C@H]1OC[C@](C)(O)[C@H](NC)[C@H]1O,broth dilution,,72 h,2 µg/mL
CCOc1ccc(-c2c[nH]c(N)n2)cc1,,ATCC700084 MC^2155,48 h,200 µM
CO[C@@H]1[C@@H](OC(N)=O)[C@@H](O)[C@H](Oc2ccc3c(O)c(NC(=O)c4ccc(O)c(CC=C(C)C)c4)c(=O)oc3c2C)OC1(C)C,resazurin,MC^2155,24 h,8 µg/mL
NC[C@@H]1O[C@H](O[C@H]2[C@@H](O)[C@H](O[C@@H]3[C@@H](O)[C@H](N)C[C@H](N)[C@H]3O[C@H]3O[C@H](CO)[C@@H](O)[C@H](O)[C@H]3N)O[C@@H]2CO)[C@H](N)[C@@H](O)[C@@H]1O,broth dilution,,72 h,0.5 µg/mL
Cl.N=C(N)N/N=C/c1ccc(-c2ccc(/C=N/Nc3ccccc3Cl)cc2)cc1,,MC2155,,1.7 µg/mL
Cc1ccc(Nc2nc(-c3cc(C(=O)Nc4ccc(O)cc4)no3)cs2)cc1,,MC2155,,> 64 µg/mL
CCCOc1ccc(-c2c[nH]c(N)n2)cc1,,ATCC700084 MC^2155,48 h,100 µM
C[C@H]1COc2c(N3CCN(C)CC3)c(F)cc3c(=O)c(C(=O)O)cn1c23,resazurin,MC^2155,24 h,0.14 µg/mL
